ChEMBL document CHEMBL3784930, “Design, synthesis and biological evaluation of N,N-3-phenyl-3-benzylaminopropanamide derivatives as novel cholesteryl ester transfer protein inhibitor” (Bioorg Med Chem, 2016)

test system: Syrian golden hamster; test: Antidyslipidemic activity in high cholesterol/lipid diet fed golden syrian hamster assessed as reduction in LDL-cholesterol levels at 30 mg/kg/day, po administered for 2 weeks relative to control; format: functional, Mesocricetus auratus; parameters: scale not given: the % may be the effect or the level left; conditions: not given
How it was run: (§1)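 Male Golden Syrian hamsters (8 weeks old, 120-130 g) were randomized by weight into control and treated groups (n = 6). Dyslipidemia was induced with a high cholesterol and lipid diet for 5 weeks. Dosing was oral at 30 mg/kg/day for two weeks in ethanol/cremophor/saline 5:5:90. Blood was drawn from the orbit, and serum lipid levels were compared with controls.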

| Compound | Activity [%] |
| --- | --- |
| CCOC(=O)c1ccc(N2CCN(C(=O)CCN(Cc3ccc(F)cc3)c3cccc(Oc4ccccc4)c3)CC2)cc1 | 24.6 |

target: T1, Cholesteryl ester transfer protein (Homo sapiens, UniProt P11597); test: Inhibition of full-length human recombinant CETP expressed in CHO cells by BODIPY-CE fluorescence assay; format: cell-based; conditions: not given
T1 sequence (P11597 whole entry): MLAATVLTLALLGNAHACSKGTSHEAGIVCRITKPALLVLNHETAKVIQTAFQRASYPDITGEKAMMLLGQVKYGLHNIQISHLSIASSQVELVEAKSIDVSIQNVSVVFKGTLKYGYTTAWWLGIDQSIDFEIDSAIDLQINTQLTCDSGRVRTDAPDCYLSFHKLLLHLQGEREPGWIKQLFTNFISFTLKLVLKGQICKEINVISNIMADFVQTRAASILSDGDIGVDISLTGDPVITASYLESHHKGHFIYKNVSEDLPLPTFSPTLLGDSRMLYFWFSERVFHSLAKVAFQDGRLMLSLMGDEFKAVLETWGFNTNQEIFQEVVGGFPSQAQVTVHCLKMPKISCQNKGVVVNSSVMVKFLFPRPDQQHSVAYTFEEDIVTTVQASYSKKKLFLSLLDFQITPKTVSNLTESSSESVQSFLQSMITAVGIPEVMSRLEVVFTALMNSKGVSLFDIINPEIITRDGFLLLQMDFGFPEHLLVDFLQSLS

| Compound | IC50 [µM] |
| --- | --- |
| O=C(CCN(Cc1ccc(F)cc1)c1ccc(Cl)c(Cl)c1)NC1CC1 | > 50 |
| CCc1cc(N(CCC(=O)N2CCN(c3ccccc3)CC2)Cc2ccc(F)cc2)ccc1Cl | 19.5 |
| CC(C)(C)NC(=O)CCN(Cc1ccc(F)cc1)c1ccc(Cl)c(Cl)c1 | 29.6 |
| CCCCN(CC1CC1)C(=O)CCN(Cc1ccc(F)cc1)c1ccc(Cl)c(Cl)c1 | > 50 |
| O=C(CCN(Cc1ccc(F)cc1)c1ccc(Cl)c(C(F)(F)F)c1)N1CCN(c2ccccc2)CC1 | 37.8 |

The remaining lines, values ahead:

| IC50 [µM] | Compound |
| --- | --- |
| 3.5 | COc1ccc(N2CCN(C(=O)CCN(Cc3ccc(F)cc3)c3ccc(Cl)c(Cl)c3)CC2)cc1 |
| 2.8 | CCOC(=O)c1ccc(N2CCN(C(=O)CCN(Cc3ccc(F)cc3)c3ccc(Cl)c(Cl)c3)CC2)cc1 |
| 13.9 | Cc1cc(N(CCC(=O)N2CCN(c3ccccc3)CC2)Cc2ccc(F)cc2)ccc1Br |
| 7.3 | COc1ccc(N2CCN(C(=O)CCN(Cc3ccc(F)cc3)c3cccc(-c4ccccc4)c3)CC2)cc1 |
| 10.7 | O=C(CCN(Cc1ccc(F)cc1)c1ccc(Cl)c(Cl)c1)NC1CCCCC1 |
| 11.8 | O=C(CCN(Cc1ccc(F)cc1)c1ccc(Cl)c(Cl)c1)N1CCN(c2ncccn2)CC1 |
| 5.2 | O=C(CCN(Cc1ccc(F)cc1)c1ccc(Cl)c(Cl)c1)N1CCN(c2ccccc2)CC1 |
| 11.3 | O=C(CCN(Cc1ccc(F)cc1)c1cccc(-c2ccccc2)c1)N1CCN(c2ccccc2)CC1 |
| 14.2 | O=C(CCN(Cc1ccc(F)cc1)c1ccc(Cl)c(Cl)c1)N1CCOCC1 |
| 2.8 | COc1ccc(N2CCN(C(=O)CCN(Cc3ccc(F)cc3)c3cccc(Oc4ccccc4)c3)CC2)cc1 |
| 3.1 | CCOC(=O)c1ccc(N2CCN(C(=O)CCN(Cc3ccc(F)cc3)c3cccc(-c4ccccc4)c3)CC2)cc1 |

test system: Homo sapiens; test: In vivo inhibition of CETP in human whole plasma at 120 mg for 14 days; format: functional, organism-based; conditions: 336 h

| IC50 [µM] | Compound |
| --- | --- |
| 0.05 | CCOC(=O)N1c2ccc(C(F)(F)F)cc2[C@@H](N(Cc2cc(C(F)(F)F)cc(C(F)(F)F)c2)C(=O)OC)C[C@H]1CC [TORCETRAPIB] |

test system: Syrian golden hamster; test: Antidyslipidemic activity in high cholesterol/lipid diet fed golden syrian hamster assessed as increase in HDL-cholesterol levels at 30 mg/kg/day, po administered for 2 weeks relative to control; format: functional, Mesocricetus auratus; conditions: not given; how it was run: as §1

| Compound | Activity [%] |
| --- | --- |
| CCOC(=O)c1ccc(N2CCN(C(=O)CCN(Cc3ccc(F)cc3)c3cccc(Oc4ccccc4)c3)CC2)cc1 | 21.7 |

organism: Homo sapiens; test: Reduction in LDL-cholestrol levels in mild dyslipidemia patient at 5 to 10 mg; format: functional; parameters: scale not given: the % may be the effect or the level left; conditions: not given

| Compound | Activity [%] |
| --- | --- |
| CCOC(=O)N1c2ccc(C(F)(F)F)cc2[C@@H](N(Cc2cc(C(F)(F)F)cc(C(F)(F)F)c2)c2ncc(OCCCC(=O)O)cn2)C[C@H]1CC [OBICETRAPIB] | 45.3 |

target: Cholesteryl ester transfer protein (Homo sapiens) (UniProt P11597); test: Inhibition of recombinant CETP by BODIPY-CE fluorescence assay; conditions: not given

| IC50 [µM] | Compound |
| --- | --- |
| 8.06 | COc1ccc(C(CC(=O)c2ccccc2)Nc2ccc(Cl)cc2)cc1OC (configuration not stated) |

organism: Homo sapiens; test: Increase in HDL-cholestrol levels in mild dyslipidemia patient at 10 mg; format: functional; conditions: not given

| Compound | Activity [%] |
| --- | --- |
| CCOC(=O)N1c2ccc(C(F)(F)F)cc2[C@@H](N(Cc2cc(C(F)(F)F)cc(C(F)(F)F)c2)c2ncc(OCCCC(=O)O)cn2)C[C@H]1CC [OBICETRAPIB] | 179.1 |
